Where two headings read alike, the source gives them in different places.
Legend:
multiple myeloma [1] = conditions: twice weekly carfilzomib monotherapy 20/27 mg/m^2; cited from earlier work
[2] = Plasma pharmacokinetics of carfilzomib after 30-minute intravenous infusion; assay type: in vivo, human; conditions: for AUClast / T1/2 (terminal elimination half-life): mean ± SD, SD; for Tmax: median (minimum-maximum)
How it was run: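 Relapsed/refractory myeloma patients got a 30-min IV infusion of test compound with dexamethasone 40 mg. Plasma was sampled on Days 1 (20 mg/m2) and 15 (70 mg/m2) of Cycle 1: pre-infusion, 5 and 15 min after start, just before end, then 5, 15, 30 min and 1, 2, 4 h post-infusion. Per-patient parameters were summarised as mean ± SD, Tmax as median (min–max).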

multiple myeloma [3] = conditions: twice weekly carfilzomib monotherapy 20/45 or 20/56 mg/m^2; cited from earlier work
[4] = Day 1 of Cycle 1, carfilzomib 20 mg/m^2 iv, N = 6
[5] = Day 15 of Cycle 1, carfilzomib 70 mg/m^2 iv, N = 5

CC(C)C[C@H](NC(=O)[C@H](CCc1ccccc1)NC(=O)CN1CCOCC1)C(=O)N[C@@H](Cc1ccccc1)C(=O)N[C@@H](CC(C)C)C(=O)[C@@]1(C)CO1 [carfilzomib]
ORR (multiple myeloma [1]): 22.5% | AUClast [2, 4]: 355 ± 120 ng·h/mL | T1/2 (terminal elimination half-life) [2, 4]: 41 ± 15.1 min | Tmax [2, 4]: 0.575 (0.250‐0.617) h | AUClast [2, 5]: 1250 ± 285 ng·h/mL | T1/2 (terminal elimination half-life) [2, 5]: 54 ± 4.44 min | Tmax [2, 5]: 0.467 (0.250‐0.617) h | ORR (multiple myeloma [3]): 57.1%
